Measurements from ChEMBL document CHEMBL1129554, “6-Substituted and 5,6-disubstituted derivatives of uridine: stereoselective synthesis, interaction with uridine phosphorylase, and in vitro antitumor activity” (J Med Chem, 1996).
Values after ≈ are worked out from the molar mass of the structure shown.

What was measured:
[1] = Efficacy was determined as ratio of Vmax to that of Km; format: ADME
Outline: (§1)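 Homogeneous E. coli uridine phosphorylase in 50 mM phosphate buffer at 37 °C. pH 6 was used for 5-fluoro analogues and pH 7.5 for the others, so the neutral form predominates. Phosphorolysis was followed spectrophotometrically as the decrease in absorbance, 285 nm for 5-fluoro and 280 nm for the rest. Initial rates were taken over 20 s. Apparent Km and Vmax came from a Wilkinson fit, and efficacy = Vmax/Km.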

[2] = Catalytical constant (app Km)of the compound was evaluated at pH 7.5; format: ADME; conditions: read-out: Km app; outline: as §1
[3] = Catalytical constant (Vmax) was evaluated; format: ADME; outline: as §1
K562 = assay: In vitro antitumor activity in K-562 cell lines; format: functional, cell-based; conditions: Homo sapiens
Outline: (§2)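 Cytotoxicity was measured as inhibition of [¹⁴C]-L-leucine incorporation into protein. Triplicate cultures held 2 × 10⁴ cells/well, or 10⁵ PHA-stimulated peripheral blood lymphocytes, in RPMI 1640 with 10% FCS, 5% CO₂, 37 °C. Label (0.5 µCi/mL) was present for the final 24 h of a 3-day culture (4 days for PHA-Ly). Protein was precipitated with perchloric acid and counted. IC50 (µg/mL) was taken from dose-response curves.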

PHA-Ly = assay: IIn vitro antitumor activity in PHA-Ly cell lines; format: functional, cell-based; conditions: Homo sapiens; outline: as §2
IM-9 = assay: In vitro antitumor activity in IM-9 cell lines; format: functional, cell-based; conditions: Homo sapiens; outline: as §2
U-937 = assay: In vitro antitumor activity in U-937 cell lines; format: functional, cell-based; conditions: Homo sapiens; outline: as §2
[4] = Catalytical constant (app Km)of the compound was evaluated at pH 6; format: ADME; conditions: read-out: Km app; outline: as §1
MOLT-3 = assay: In vitro antitumor activity in MOLT-3 cell lines; format: functional, cell-based; conditions: Homo sapiens; outline: as §2

Which Efficacy [1] does the source give for `CCc1cc(=O)[nH]c(=O)n1C1O[C@H](CO)[C@@H](O)[C@H]1O` (some centres undefined) here?
Its Efficacy is 0.15.

What about the Km [2] of the same compound?
Its Km is 1200 µM.

And the Vmax [3]?
The Vmax was 175 uM min-1 (mg of protein)-1.

With `Cc1c(F)c(=O)[nH]c(=O)n1C1O[C@H](CO)[C@@H](O)[C@H]1O` (some centres undefined) as the compound, how does the IC50 (K562) read?
Its IC50 is > 10 µg/mL.

And the Efficacy [1]?
Its Efficacy is 0.05.

And the IC50 (PHA-Ly)?
The IC50 was > 10 µg/mL.

What about the IC50 (IM-9) of the same compound?
Its IC50 is > 10 µg/mL.

And the IC50 (U-937)?
Its IC50 is > 10 µg/mL.

And the Vmax [3]?
The Vmax was 67 uM min-1 (mg of protein)-1.

And the Km [4]?
Its Km is 1360 µM.

And the IC50 (MOLT-3)?
Its IC50 is > 10 µg/mL.

Which results are given for `CCCc1cc(=O)[nH]c(=O)n1C1O[C@H](CO)[C@@H](O)[C@H]1O` (some centres undefined)?
Efficacy [1]: 0.03; Km [2]: 1150 µM; Vmax [3]: 40 uM min-1 (mg of protein)-1

For `O=c1cc(CO)n(C2O[C@H](CO)[C@@H](O)[C@H]2O)c(=O)[nH]1` (some centres undefined), which IC50 (K562) is on record?
Its IC50 is > 10 µg/mL.

And the Efficacy [1]?
Its Efficacy is 0.53.

And the IC50 (PHA-Ly)?
Its IC50 is 98 µg/mL (≈ 357 µM).

And the Km [2]?
The Km was 476 µM.

And the IC50 (IM-9)?
Its IC50 is > 10 µg/mL.

And the IC50 (U-937)?
Its IC50 is > 10 µg/mL.

What about the Vmax [3] of the same compound?
Its Vmax is 254 uM min-1 (mg of protein)-1.

What about the IC50 (MOLT-3) of the same compound?
Its IC50 is > 10 µg/mL.

Which results are given for `O=c1[nH]c(=O)n(C2O[C@H](CO)[C@@H](O)[C@H]2O)c(CO)c1F` (some centres undefined)?
IC50 (K562): 4.9 µg/mL (≈ 16.8 µM); Efficacy [1]: 0.09; IC50 (PHA-Ly): 2.8 µg/mL (≈ 9.58 µM); IC50 (IM-9): 3 µg/mL (≈ 10.3 µM); IC50 (U-937): 3.7 µg/mL (≈ 12.7 µM); Vmax [3]: 370 uM min-1 (mg of protein)-1; Km [4]: 4000 µM; IC50 (MOLT-3): 1.2 µg/mL (≈ 4.11 µM)

Which results are given for `O=c1[nH]c(=O)n([C@@H]2O[C@H](CO)[C@@H](O)[C@H]2O)c(CF)c1F`?
IC50 (K562): > 10 µg/mL; Efficacy [1]: 0.06; IC50 (PHA-Ly): 4.5 µg/mL (≈ 15.3 µM); IC50 (IM-9): > 10 µg/mL; IC50 (U-937): 3.7 µg/mL (≈ 12.6 µM); Vmax [3]: 57 uM min-1 (mg of protein)-1; Km [4]: 979 µM; IC50 (MOLT-3): 3.5 µg/mL (≈ 11.9 µM)

For `O=c1cc(CF)n(C2O[C@H](CO)[C@@H](O)[C@H]2O)c(=O)[nH]1` (some centres undefined), which IC50 (K562) is on record?
Its IC50 is > 10 µg/mL.

And the Efficacy [1]?
Its Efficacy is 0.99.

And the IC50 (PHA-Ly)?
The IC50 was > 10 µg/mL.

And the Km [2]?
Its Km is 300 µM.

And the IC50 (IM-9)?
Its IC50 is 9.9 µg/mL (≈ 35.8 µM).

What about the IC50 (U-937) of the same compound?
Its IC50 is > 10 µg/mL.

And the Vmax [3]?
The Vmax was 297 uM min-1 (mg of protein)-1.

What about the IC50 (MOLT-3) of the same compound?
Its IC50 is > 10 µg/mL.

What does the source list for `O=c1[nH]cc(F)c(=O)[nH]1` [FLUOROURACIL]?
IC50 (K562): 4.3 µg/mL (≈ 33.1 µM); IC50 (PHA-Ly): 1.4 µg/mL (≈ 10.8 µM); IC50 (IM-9): 0.34 µg/mL (≈ 2.61 µM); IC50 (U-937): 0.5 µg/mL (≈ 3.84 µM); IC50 (MOLT-3): 1.2 µg/mL (≈ 9.23 µM)

Which IC50 (K562) does the source give for `O=c1[nH]c(=O)n([C@@H]2O[C@H](CO)[C@@H](O)[C@H]2O)cc1F` [5-FLUOROURIDINE] here?
Its IC50 is 0.026 µg/mL (≈ 0.0992 µM).

And the Efficacy [1]?
The Efficacy was 2.1.

What about the IC50 (PHA-Ly) of the same compound?
The IC50 was < 0.1 µg/mL.

What about the IC50 (IM-9) of the same compound?
Its IC50 is < 0.01 µg/mL.

What about the IC50 (U-937) of the same compound?
Its IC50 is < 0.01 µg/mL.

What about the Vmax [3] of the same compound?
Its Vmax is 323 uM min-1 (mg of protein)-1.

And the Km [4]?
The Km was 152 µM.

What about the IC50 (MOLT-3) of the same compound?
Its IC50 is < 0.01 µg/mL.
